Where a name gives a salt, the structure may show the parent alone.
Key:
[1] = molecular target: T1, Adrenergic receptor alpha-2 (Rattus norvegicus, UniProt P22086+P19328+P22909); assay: 50% inhibition of specific [3H]clonidine binding (0.4 nM) to Alpha-2 adrenergic receptors in rat isolated brain membranes; format: cell membranes, Membrane
T1 sequence (P22086 whole entry): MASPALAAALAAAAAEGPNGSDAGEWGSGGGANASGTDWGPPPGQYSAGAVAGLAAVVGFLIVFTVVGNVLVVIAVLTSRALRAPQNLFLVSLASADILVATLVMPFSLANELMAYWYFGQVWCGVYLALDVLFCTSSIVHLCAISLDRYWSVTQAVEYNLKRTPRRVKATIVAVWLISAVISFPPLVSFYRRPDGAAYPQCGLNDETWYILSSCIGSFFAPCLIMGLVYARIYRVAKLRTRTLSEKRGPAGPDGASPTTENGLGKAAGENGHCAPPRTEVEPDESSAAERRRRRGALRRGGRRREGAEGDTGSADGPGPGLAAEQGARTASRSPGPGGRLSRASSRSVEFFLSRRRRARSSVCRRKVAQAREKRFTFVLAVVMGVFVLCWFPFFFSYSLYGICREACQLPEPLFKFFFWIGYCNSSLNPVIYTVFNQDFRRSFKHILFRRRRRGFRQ
T1 sequence (P19328 whole entry): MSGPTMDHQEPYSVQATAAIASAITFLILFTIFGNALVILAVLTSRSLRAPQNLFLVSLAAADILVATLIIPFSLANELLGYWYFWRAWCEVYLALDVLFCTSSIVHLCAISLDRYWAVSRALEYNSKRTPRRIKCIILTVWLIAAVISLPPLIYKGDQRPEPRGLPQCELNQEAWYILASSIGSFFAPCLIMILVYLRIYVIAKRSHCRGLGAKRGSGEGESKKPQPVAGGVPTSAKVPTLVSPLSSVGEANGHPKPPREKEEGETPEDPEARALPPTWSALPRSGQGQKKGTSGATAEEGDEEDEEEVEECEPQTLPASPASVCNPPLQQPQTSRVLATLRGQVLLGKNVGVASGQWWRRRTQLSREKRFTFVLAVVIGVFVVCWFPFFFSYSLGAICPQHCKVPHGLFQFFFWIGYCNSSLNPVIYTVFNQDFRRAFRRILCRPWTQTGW
T1 sequence (P22909 whole entry): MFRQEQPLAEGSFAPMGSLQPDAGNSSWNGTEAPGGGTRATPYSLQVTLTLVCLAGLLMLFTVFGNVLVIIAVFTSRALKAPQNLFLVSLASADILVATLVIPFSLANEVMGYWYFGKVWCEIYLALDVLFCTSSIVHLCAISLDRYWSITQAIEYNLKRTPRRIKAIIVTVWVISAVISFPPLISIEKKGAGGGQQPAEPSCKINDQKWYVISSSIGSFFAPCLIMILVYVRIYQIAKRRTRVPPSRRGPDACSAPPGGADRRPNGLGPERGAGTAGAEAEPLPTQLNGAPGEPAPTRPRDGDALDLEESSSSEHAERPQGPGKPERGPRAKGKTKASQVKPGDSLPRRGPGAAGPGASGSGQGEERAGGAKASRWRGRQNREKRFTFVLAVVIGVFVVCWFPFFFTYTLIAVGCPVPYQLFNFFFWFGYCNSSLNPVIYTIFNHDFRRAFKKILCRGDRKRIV
Outline: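 Whole rat brain (minus cerebellum) from male Wistar rats (200–250 g), homogenized in ice-cold 50 mM Tris-HCl pH 7.7 and washed twice at 50000g. Bound ligand was collected by rapid filtration and counted. IC50 was derived by log-probit analysis.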

Rattus norvegicus [2] = assay: Hypertensive activity (increase in arterial pressure to 60 mmHg)) after i.v. administration to pithed rats.
[3] = molecular target: T2, Adrenergic receptor alpha-1 (Rattus norvegicus, UniProt P15823+P23944+P43140); assay: Binding affinity against alpha-1 adrenergic receptor is the ability to inhibit the specific [3H]prazosin binding (0.2 nM) to rat isolated brain membranes by 50% was reported.
T2 sequence (P15823 whole entry): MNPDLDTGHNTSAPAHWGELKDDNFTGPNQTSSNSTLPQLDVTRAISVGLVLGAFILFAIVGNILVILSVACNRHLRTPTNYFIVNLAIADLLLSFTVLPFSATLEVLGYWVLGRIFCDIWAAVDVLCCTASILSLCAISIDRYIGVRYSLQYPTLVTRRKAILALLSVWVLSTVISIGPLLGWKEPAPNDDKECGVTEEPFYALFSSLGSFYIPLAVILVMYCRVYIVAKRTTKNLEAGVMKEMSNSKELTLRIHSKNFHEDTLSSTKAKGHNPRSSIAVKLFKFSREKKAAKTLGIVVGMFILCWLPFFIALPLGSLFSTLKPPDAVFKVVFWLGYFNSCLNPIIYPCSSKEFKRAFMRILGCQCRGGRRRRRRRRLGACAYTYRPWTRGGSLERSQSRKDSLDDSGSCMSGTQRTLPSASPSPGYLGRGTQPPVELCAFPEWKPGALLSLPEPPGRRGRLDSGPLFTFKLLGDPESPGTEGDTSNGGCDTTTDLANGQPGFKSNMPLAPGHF
T2 sequence (P23944 whole entry): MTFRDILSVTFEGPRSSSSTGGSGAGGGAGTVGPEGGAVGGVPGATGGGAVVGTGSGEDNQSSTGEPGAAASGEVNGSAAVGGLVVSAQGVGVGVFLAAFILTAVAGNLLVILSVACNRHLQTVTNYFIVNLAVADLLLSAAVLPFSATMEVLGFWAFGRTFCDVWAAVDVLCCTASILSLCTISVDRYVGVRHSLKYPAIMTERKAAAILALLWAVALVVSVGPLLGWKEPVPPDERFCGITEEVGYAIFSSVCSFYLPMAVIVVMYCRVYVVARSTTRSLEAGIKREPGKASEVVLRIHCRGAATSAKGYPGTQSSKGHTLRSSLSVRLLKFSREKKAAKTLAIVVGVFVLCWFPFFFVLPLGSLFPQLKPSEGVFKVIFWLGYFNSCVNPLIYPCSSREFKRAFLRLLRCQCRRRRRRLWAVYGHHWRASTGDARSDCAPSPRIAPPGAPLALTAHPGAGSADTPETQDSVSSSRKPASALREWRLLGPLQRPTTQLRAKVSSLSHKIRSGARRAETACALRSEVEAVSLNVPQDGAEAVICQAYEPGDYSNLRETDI
T2 sequence (P43140 whole entry): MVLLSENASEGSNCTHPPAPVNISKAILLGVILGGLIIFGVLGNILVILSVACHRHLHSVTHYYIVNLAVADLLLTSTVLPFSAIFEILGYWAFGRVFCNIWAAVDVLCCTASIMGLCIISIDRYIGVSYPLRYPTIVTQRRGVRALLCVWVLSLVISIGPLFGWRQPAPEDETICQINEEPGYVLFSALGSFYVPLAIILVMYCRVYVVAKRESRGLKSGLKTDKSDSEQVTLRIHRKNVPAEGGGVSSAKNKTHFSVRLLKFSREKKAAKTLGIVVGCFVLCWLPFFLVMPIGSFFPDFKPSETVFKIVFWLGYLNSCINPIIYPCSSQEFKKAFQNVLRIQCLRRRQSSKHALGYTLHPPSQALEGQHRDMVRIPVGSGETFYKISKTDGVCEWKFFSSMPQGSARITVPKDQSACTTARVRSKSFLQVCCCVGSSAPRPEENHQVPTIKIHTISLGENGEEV

[4] = molecular target: T1, Adrenergic receptor alpha-2; assay: Binding affinity against Alpha-2 adrenergic receptor is the ability to inhibit the specific [3H]clonidine binding (0.4 nM) to rat isolated brain membranes by 50% was reported; 2.5*10e-8; format: tissue-based, Membrane
[5] = molecular target: T2, Adrenergic receptor alpha-1; assay: Binding affinity against alpha-1 adrenergic receptor is the ability to inhibit the specific [3H]-prazosin binding (0.2 nM) to rat isolated brain membranes by 50% was reported; 5*10e-4; format: tissue-based, Membrane
Outline: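 Brain membranes were prepared from male Wistar rats (200–250 g, cerebellum removed) in ice-cold 50 mmol/L Tris-HCl, pH 7.7, with two 50000g spins, and used at 1 mg/mL protein (Lowry). […] Bound label was collected by vacuum filtration and counted. IC50 came from log probit analysis.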

Rattus norvegicus [6] = assay: Hypotensive activity (25% decrease in arterial pressure) after i.v. administration to anesthetized normotensive rats.
[7] = Apparent partion coefficient of compound was evaluated in octanol/buffer at pH of 7.4 at 37 degree Centigrade; format: physicochemical; conditions: pH 7.4
[8] = molecular target: T1, Adrenergic receptor alpha-2; assay: Binding affinity against alpha-2 adrenergic receptor is the ability to inhibit the specific [3H]clonidine binding (0.4 nM) to rat isolated brain membranes by 50% was reported.; parameters: species or system Membrane
Outline: (§1)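 Whole rat brain (minus cerebellum) from male Wistar rats (200–250 g), homogenized in ice-cold 50 mM Tris-HCl pH 7.7 and washed twice at 50000g. […] Bound ligand was collected by rapid filtration and counted. IC50 was derived by log-probit analysis.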

[9] = molecular target: T1, Adrenergic receptor alpha-2; assay: Binding affinity against Alpha-2 adrenergic receptor is the ability to inhibit the specific [3H]clonidine binding (0.4 nM) to rat isolated brain membranes by 50% was reported; 9.1*10e-9; format: tissue-based, Membrane; outline: as §1
[10] = molecular target: T2, Adrenergic receptor alpha-1; assay: Binding affinity against alpha-1 adrenergic receptor is the ability to inhibit the specific [3H]-prazosin binding (0.2 nM) to rat isolated brain membranes by 50% was reported; 4.85*10e-6; format: tissue-based, Membrane
Outline: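 Whole rat brain (minus cerebellum) from male Wistar rats (200–250 g), homogenized in ice-cold 50 mM Tris-HCl pH 7.7 and washed twice at 50000g. […] Bound ligand was collected by filtration and counted. IC50 was derived by log-probit analysis.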

[11] = molecular target: T1, Adrenergic receptor alpha-2; assay: Binding affinity against Alpha-2 adrenergic receptor is the ability to inhibit the specific [3H]clonidine binding (0.4 nM) to rat isolated brain membranes by 50% was reported; 1.6*10e-8; parameters: species or system Membrane; outline: as §1
[12] = molecular target: T1, Adrenergic receptor alpha-2; assay: Binding affinity against Alpha-2 adrenergic receptor is the ability to inhibit the specific [3H]-clonidine binding (0.4 nM) to rat isolated brain membranes by 50% was reported; 5.9*10e-8; format: tissue-based, Membrane
[13] = molecular target: T2, Adrenergic receptor alpha-1; assay: Binding affinity against alpha-1 adrenergic receptor is the ability to inhibit the specific [3H]prazosin binding (0.2 nM) to rat isolated brain membranes by 50% was reported; 8.9*10e-7; format: tissue-based, Membrane

| SMILES | IC50 [1] [nM] | pC60 (Rattus norvegicus [2]) [uM kg-1] | IC50 [3] [nM] | pC25 (Rattus norvegicus [6]) [uM kg-1] | further results |
| --- | --- | --- | --- | --- | --- |
| CCCN(CCC)C1CCc2c(ccc(O)c2O)C1 (stereo not drawn) | 80 | 0.54 | 15000 | – | – |
| C=CCN1CCc2nc(N)sc2CC1 [TALIPEXOLE] | – | 0.69 | – | 1.43 | IC50 [4]: 25 nM; IC50 [5]: 500000 nM |
| FC(F)(F)c1ccc(Cl)c(NC2=NCCN2)c1 | – | 1.21 | 470 | – | logD [7]: 1.54; IC50 [8]: 150 nM |
| CCCN(CCC)C1CCc2cc(O)c(O)cc2C1 (stereo not drawn) | 87 | 0.36 | 24000 | – | – |
| CNCC(O)c1cccc(NS(C)(=O)=O)c1 (stereo not drawn) [AMIDEPHRINE MESYLATE] | 1900 | 1.36 | 40000 | – | – |
| Clc1cccc(Cl)c1NC1=NCCN1 [CLONIDINE] | – | 1.78 | – | 2.04 | – |
| Cc1csc(Cl)c1NC1=NCCN1 [TIAMENIDINE] | – | 1.2 | – | 0.69 | IC50 [9]: 9.1 nM; IC50 [10]: 4850 nM |
| CCCN(CCC)C1CCc2ccc(O)cc2C1 (stereo not drawn) | 1200 | -0.09 | 18000 | – | – |
| N=C(N)N/N=C/c1c(Cl)cccc1Cl [GUANABENZ] | 1.7 | 0.93 | – | – | – |
| CN(C)C1CCc2c(ccc(O)c2O)C1 (stereo not drawn) | 17 | 1.2 | 39000 | – | – |
| CCCN(CCC)C1CCc2c(O)cccc2C1 (stereo not drawn) [5-OH-DPAT] | 850 | -0.13 | 18000 | – | – |
| Oc1ccc(NC2=NCCN2)cc1O | – | 2.44 | 5100 | – | IC50 [8]: 14 nM |
| Brc1c(NC2=NCCN2)ccc2nccnc12 [BRIMONIDINE] | – | – | – | 1.55 | – |
| COc1ccc(OC)c(C(O)C(C)N)c1 (stereo not drawn) [METHOXAMINE] | 3600 | 0.75 | 170000 | – | – |
| Cc1cc(C(C)(C)C)c(O)c(C)c1CC1=NCCN1 [OXYMETAZOLINE] | – | 2.24 | – | – | logD [7]: -0.32 |
| c1cc2c(c(NC3=NCCN3)c1)CCCC2 [TRAMAZOLINE] | – | 1.8 | – | 0.55 | IC50 [11]: 16 nM |
| c1ccc(C2CC2)c(OCC2=NCCN2)c1 [CIRAZOLINE] | – | 2.36 | – | – | logD [7]: 0.53; IC50 [12]: 59 nM; IC50 [13]: 890 nM |
| CNC[C@H](O)c1cccc(O)c1 [PHENYLEPHRINE] | – | 1.55 | – | – | – |
| c1ccc2c(CC3=NCCN3)cccc2c1 [NAPHAZOLINE] | – | 1.83 | – | 0.95 | – |
